Measurements reported in ChEMBL document CHEMBL5303300, “EUbOPEN Chemogenomics Library - Multiplex” (2023).
Where “and” joins values, the source holds several entries; their conditions need not be identical. Equal values may be shown once.

Key:
HEK-293T = test: Multiplex assay against HEK293T; type: toxicity, cell-based; settings: human, number of replicates 2
How it was run: (§1)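 Cells stained live at seeding with Hoechst33342, BioTracker Green Microtubule Cytoskeleton Dye, MitoTracker Red and Annexin V Alexa Fluor 680 were imaged on a CQ1 microscope at 37°C and 5% CO2 after compound addition. Their classification by CellPathfinder machine-learning gating ran from Hoechst high-intensity objects versus normal cells, to healthy, pyknosed or fragmented nuclei among normal cells, to mitotic or apoptotic among pyknosed cells. Tubulin, mitochondrial-mass and membrane-permeability phenotypes are per cents of healthy-nucleus cells.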

U2OS = test: Multiplex assay against U2OS; type: toxicity, cell-based; settings: human, number of replicates 2; how it was run: as §1
[1] = 24 h, 1 µM, compound concentration 1 uM
[2] = 24 h, 10 µM, compound concentration 10 uM
[3] = 48 h, 1 µM, compound concentration 1 uM
[4] = 48 h, 10 µM, compound concentration 10 uM
[5] = 12 h, 1 µM, compound concentration 1 uM
[6] = 12 h, 10 µM, compound concentration 10 uM

COC(=O)c1ccc2c(c1)NC(=O)/C2=C(\Nc1ccc(-c2nccn2C)cc1)c1ccccc1
Population Mitotic Cells (%) (HEK-293T; [1]): 69% and 68% | Population Normal (%) (HEK-293T; [1]): 93% and 92% | Population Pyknosed Nuclei (%) (HEK-293T; [1]): 6% and 8% | Population Tubulin-Different-Phenotype (%) (HEK-293T; [1]): 35% and 36% | Total Cell Count (HEK-293T; [1]): 1123 and 936 | Population Apoptotic (%) (HEK-293T; [2]): 55% and 74% | Population Fragmented Nuclei (%) (HEK-293T; [2]): 6% and 5% | Population Healthy Nuclei (%) (HEK-293T; [2]): 79% and 80% | Population Hoechst High Intensity Objects (%) (HEK-293T; [2]): 9% and 11% | Population Membrane Permeable-Phenotype (%) (HEK-293T; [2]): 3% and 4% | Population Mitochondria Different-Phenotype (%) (HEK-293T; [2]): 27% and 38% | Population Mitotic Cells (%) (HEK-293T; [2]): 44% and 25% | Population Normal (%) (HEK-293T; [2]): 90% and 88% | Population Pyknosed Nuclei (%) (HEK-293T; [2]): 13% and 14% | Population Tubulin-Different-Phenotype (%) (HEK-293T; [2]): 81% and 89% | Total Cell Count (HEK-293T; [2]): 660 and 604 | Population Apoptotic (%) (HEK-293T; [3]): 28% and 24% | Population Fragmented Nuclei (%) (HEK-293T; [3]): 12% and 9% | Population Healthy Nuclei (%) (HEK-293T; [3]): 84% and 87% | Population Hoechst High Intensity Objects (%) (HEK-293T; [3]): 9% | Population Membrane Permeable-Phenotype (%) (HEK-293T; [3]): 4% and 3% | Population Mitochondria Different-Phenotype (%) (HEK-293T; [3]): 0% and 1% | Population Mitotic Cells (%) (HEK-293T; [3]): 72% and 75% | Population Normal (%) (HEK-293T; [3]): 90% | Population Pyknosed Nuclei (%) (HEK-293T; [3]): 2% and 3% | Population Tubulin-Different-Phenotype (%) (HEK-293T; [3]): 12% and 19% | Total Cell Count (HEK-293T; [3]): 2887 and 2005 | Population Apoptotic (%) (HEK-293T; [4]): 46% and 56% | Population Fragmented Nuclei (%) (HEK-293T; [4]): 11% and 8% | Population Healthy Nuclei (%) (HEK-293T; [4]): 83% and 85% | Population Hoechst High Intensity Objects (%) (HEK-293T; [4]): 11% | Population Membrane Permeable-Phenotype (%) (HEK-293T; [4]): 5% and 4% | Population Mitochondria Different-Phenotype (%) (HEK-293T; [4]): 10% and 22% | Population Mitotic Cells (%) (HEK-293T; [4]): 53% and 43% | Population Normal (%) (HEK-293T; [4]): 88% | Population Pyknosed Nuclei (%) (HEK-293T; [4]): 5% and 6% | Population Tubulin-Different-Phenotype (%) (HEK-293T; [4]): 64% and 85% | Total Cell Count (HEK-293T; [4]): 1119 and 790 | Population Healthy Nuclei (%) (U2OS; [5]): 70% and 88% | Population Hoechst High Intensity Objects (%) (U2OS; [5]): 0% | Population Membrane Permeable-Phenotype (%) (U2OS; [5]): 12% and 2% | Population Mitochondria Different-Phenotype (%) (U2OS; [5]): 4% and 0% | Population Mitotic Cells (%) (U2OS; [5]): 100% and 64% | Population Normal (%) (U2OS; [5]): 100% | Population Pyknosed Nuclei (%) (U2OS; [5]): 2% and 8% | Population Tubulin-Different-Phenotype (%) (U2OS; [5]): 54% and 83% | Population Apoptotic (%) (U2OS; [6]): 50% and 68% | Population Healthy Nuclei (%) (U2OS; [6]): 43% and 77% | Population Hoechst High Intensity Objects (%) (U2OS; [6]): 0% | Population Membrane Permeable-Phenotype (%) (U2OS; [6]): 25% and 15% | Population Mitochondria Different-Phenotype (%) (U2OS; [6]): 7% and 20% | Population Mitotic Cells (%) (U2OS; [6]): 50% and 31% | Population Normal (%) (U2OS; [6]): 100% | Population Pyknosed Nuclei (%) (U2OS; [6]): 16% and 15% | Population Tubulin-Different-Phenotype (%) (U2OS; [6]): 55% and 43% | Total Cell Count (U2OS; [6]): 62 and 186 | Population Apoptotic (%) (U2OS; [1]): 84% and 57% | Population Healthy Nuclei (%) (U2OS; [1]): 91% and 65% | Population Hoechst High Intensity Objects (%) (U2OS; [1]): 0% | Population Membrane Permeable-Phenotype (%) (U2OS; [1]): 2% and 11% | Population Mitochondria Different-Phenotype (%) (U2OS; [1]): 0% and 5% | Population Mitotic Cells (%) (U2OS; [1]): 15% and 42% | Population Normal (%) (U2OS; [1]): 100% | Population Pyknosed Nuclei (%) (U2OS; [1]): 5% and 13% | Population Tubulin-Different-Phenotype (%) (U2OS; [1]): 79% and 44% | Population Apoptotic (%) (U2OS; [2]): 58% and 68% | Population Healthy Nuclei (%) (U2OS; [2]): 42% and 74% | Population Hoechst High Intensity Objects (%) (U2OS; [2]): 0% | Population Membrane Permeable-Phenotype (%) (U2OS; [2]): 22% and 10% | Population Mitochondria Different-Phenotype (%) (U2OS; [2]): 27% and 31% | Population Mitotic Cells (%) (U2OS; [2]): 41% and 31% | Population Normal (%) (U2OS; [2]): 100% | Population Pyknosed Nuclei (%) (U2OS; [2]): 23% and 20% | Population Tubulin-Different-Phenotype (%) (U2OS; [2]): 50% and 52% | Population Apoptotic (%) (U2OS; [3]): 50% and 62% | Population Healthy Nuclei (%) (U2OS; [3]): 71% and 90% | Population Hoechst High Intensity Objects (%) (U2OS; [3]): 0% | Population Membrane Permeable-Phenotype (%) (U2OS; [3]): 5% and 2% | Population Mitochondria Different-Phenotype (%) (U2OS; [3]): 3% and 0% | Population Mitotic Cells (%) (U2OS; [3]): 50% and 37% | Population Normal (%) (U2OS; [3]): 100% | Population Pyknosed Nuclei (%) (U2OS; [3]): 9% and 5% | Population Tubulin-Different-Phenotype (%) (U2OS; [3]): 58% and 86% | Population Apoptotic (%) (U2OS; [4]): 93% and 88% | Population Healthy Nuclei (%) (U2OS; [4]): 40% and 72% | Population Hoechst High Intensity Objects (%) (U2OS; [4]): 3% and 0% | Population Membrane Permeable-Phenotype (%) (U2OS; [4]): 27% and 11% | Population Mitochondria Different-Phenotype (%) (U2OS; [4]): 40% and 21% | Population Mitotic Cells (%) (U2OS; [4]): 6% and 11% | Population Normal (%) (U2OS; [4]): 96% and 99% | Population Pyknosed Nuclei (%) (U2OS; [4]): 27% and 21% | Population Tubulin-Different-Phenotype (%) (U2OS; [4]): 59% and 40%
